PMC6945494 (Biomaterials, 2019)
Converted amounts (≈) assume the structure as drawn. Like-named read-outs stand apart in the source and are kept apart here.

Tests used:
[1] = Solubility in water and 1-octanol; format: physicochemical
Procedure, shortened: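 Excess test compound or parent nucleoside was added to water or 1-octanol to give saturated solutions. These were mixed 24 h at room temperature, then centrifuged at 14,000 × g for 10 min to remove undissolved drug. Supernatant concentration was quantified by UPLC-TUV.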

HIV-1ADA [2] = experiment: EC50 by HIV-1 RT activity in MDM; format: cell-based; conditions: read-out: EC50 (HIV-1 RT activity)
HIV-1NL4–3-eGFP = experiment: microbe, parasite or virus in culture; format: cell-based; conditions: Human immunodeficiency virus 1, T-cell, 240 h, read-out: EC50 (RT activity)
MDM [3] = experiment: MTT cell viability assay in MDM; format: cell-based, human; conditions: for effect on mitochondrial reductase activity (MTT): 10–400 μM
MDM [4] = experiment: Cellular drug uptake and retention in MDM; format: cell-based, human
HIV-1ADA [5] = experiment: Long-term antiretroviral efficacy in MDM; format: cell-based
Procedure, shortened: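 Human monocytes from leukapheresis, purified by elutriation and differentiated 7 days in DMEM with 10% heat-inactivated human serum and 1000 U/mL MCSF. MDM were exposed to 100 μM test compound for 8 h, washed, and kept drug-free with half-media changes every other day. On days 1–30 they were challenged with HIV-1ADA at MOI 0.1 for 16 h. RT activity in fluids on day 10; PFA-fixed cells stained for p24.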

[6] = Pharmacokinetics and biodistribution after a single IM injection; format: in vivo, Sprague Dawley rats; conditions: rat
[7] = Prodrug chemical stability at acid, alkaline and neutral pH; format: physicochemical; conditions: room temperature; for prodrug degraded: after 24 h
[8] = Plasma stability, human plasma; format: in vitro ADME; conditions: 37 °C; for chemical stability in plasma: up to 24 h, 1 μM
Procedure, shortened: (§1)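 Plasma (100 μL) was spiked with 1 μM test compound at 37 °C. It was stopped at 0, 2, 6 and 24 h with 1 mL methanol and 3 min vortexing. Heat-inactivated plasma under identical conditions separated chemical from enzymatic loss. After centrifugation at 15,000 g for 10 min, supernatant was diluted in 80% methanol with internal standard. Analysed by UPLC-MS/MS.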

[9] = Plasma stability, animal plasma; format: in vitro ADME, rat, mouse; conditions: rodent, dog, rabbit and monkey plasma, after 24 h at 37 °C
Procedure, shortened: as §1

Nc1nc(=O)n([C@@H]2CS[C@H](CO)O2)cc1F [FTC, emtricitabine]
solubility at 24 h ([1]; 1-octanol): 0.97 ± 0.027 mg/mL (≈ 3.92 mM)
solubility at 24 h ([1]; water): 143 ± 11.2 mg/mL (≈ 578 mM)
EC50 (HIV-1ADA [2]; Human immunodeficiency virus 1, 240 h): 0.5 nM
EC50 (HIV-1NL4–3-eGFP): 25.7 nM
effect on mitochondrial reductase activity (MTT) (MDM [3]): No effects
intracellular drug concentration (uptake) (MDM [4]; 100 μM, over 8 h): < 0.1 nmoles/10^6 cells
intracellular drug (retention) (MDM [4]; at 8 h): undetectable
inhibition at 100 µM (HIV-1ADA [5]; Human immunodeficiency virus 1, 8 h, read-out: protection (viral inhibition)): 40%
viral inhibition (HIV-1ADA [5]; MDM, single 8 h treatment 100 μM, challenge at time points later than day one): no viral inhibition
concentration at 7 days ([6]; male, Sprague Dawley, whole blood, intramuscular, 45 mg/kg FTC-equivalent): < 2 ng/mL
drug concentrations in blood and tissues over time (in words) ([6]; single IM 45 mg/kg): declined to undetectable levels within a day
FTC-TP levels in lymph node and spleen cells ([6]; single IM 45 mg/kg FTC equivalents, day 28 / one month): undetectable levels
drug levels in tissues (in words) ([6]; single IM 45 mg/kg, lymph nodes, spleen, liver): rapidly fell below the limit of quantitation
concentration not affecting cell viability (LiveDead staining) (CEM-ss CD4+ T-cells; human): ≤ 200 µM

CCCCCCCCCCCCCCCCCCCCCCOC(=O)[C@H](Cc1ccccc1)NP(=O)(OC[C@@H]1O[C@H](n2cc(F)c(N)nc2=O)CS1)Oc1ccccc1 (stereo partly drawn) [M2FTC]
fold improvement in octanol solubility compared to FTC ([1]; 1-octanol): 90 fold
octanol solubility ([1]; 1-octanol, saturated solution mixed 24 h): 87.56 ± 0.236 mg/mL
fold decrease in aqueous solubility compared to FTC ([1]; water): 4000 fold
aqueous solubility ([1]; water, saturated solution mixed 24 h): 0.0366 ± 0.0093 mg/mL (≈ 0.0426 mM)
prodrug degraded ([7]; acidic pH (0.1 M HCl)): 10%
prodrug degraded ([7]; alkaline pH (0.1 M NaOH)): 10%
chemical stability at neutral pH ([7]; neutral pH (water)): stable over 7 days
chemical stability in plasma ([8]; heat inactivated human plasma): over 90%
plasma stability (in words) ([8]; normal and heat inactivated human plasma, over 24 h): remained stable
chemical stability in plasma ([8]; normal human plasma): over 90%
degradation in plasma (in words) [9]: high
EC50 (HIV-1ADA [2]; HIV-1ADA in MDM, MOI 0.1, 10 days): 0.11 nM
effect on mitochondrial reductase activity (MTT) (MDM [3]): No effects
non-cytotoxic concentration (MTT) (MDM [3]; 24 h treatment): ≤ 100 µM
effect on cell viability (MTT) (MDM [3]; above 100 μM): slight reduction in cell viability
concentration not affecting cell viability (LiveDead staining) (CEM-ss CD4+ T-cells): ≤ 200 µM
